Tested on: Fibroblast
Experiment: Multiplex assay against human fibroblast
Assay type: toxicity, cell-based
In short: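 Live cells were stained at seeding with Hoechst33342, BioTracker Green Microtubule Cytoskeleton Dye, MitoTracker Red and Annexin V Alexa Fluor 680, then imaged on a CQ1 microscope at 37°C and 5% CO2 after compound addition. CellPathfinder machine-learning gating split cells into Hoechst high-intensity objects or normal cells. Normal cells were split into healthy, pyknosed or fragmented nuclei, and pyknosed cells into mitotic or apoptotic. Tubulin, mitochondrial-mass and membrane-permeability phenotypes are per cents of healthy-nucleus cells.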

[1] = 12 h, 1 µM, compound concentration 1 uM, replicate 1
[2] = 12 h, 1 µM, compound concentration 1 uM, replicate 2
[3] = 12 h, 10 µM, compound concentration 10 uM, replicate 1
[4] = 12 h, 10 µM, compound concentration 10 uM, replicate 2
[5] = 24 h, 1 µM, compound concentration 1 uM, replicate 1
[6] = 24 h, 1 µM, compound concentration 1 uM, replicate 2
[7] = 24 h, 10 µM, compound concentration 10 uM, replicate 1
[8] = 24 h, 10 µM, compound concentration 10 uM, replicate 2
[9] = 48 h, 1 µM, compound concentration 1 uM, replicate 1
[10] = 48 h, 1 µM, compound concentration 1 uM, replicate 2
[11] = 48 h, 10 µM, compound concentration 10 uM, replicate 1
[12] = 48 h, 10 µM, compound concentration 10 uM, replicate 2

CN1CCN(c2nc3cc(C(F)(F)F)ccc3n3cccc23)CC1.O=C(O)/C=C\C(=O)O.O=C(O)/C=C\C(=O)O
Population Apoptotic (%) [1]: 50% | Population Fragmented Nuclei (%) [1]: 18% | Population Healthy Nuclei (%) [1]: 71% | Population Hoechst High Intensity Objects (%) [1]: 0% | Population Membrane Permeable-Phenotype (%) [1]: 0% | Population Mitochondria Different-Phenotype (%) [1]: 5% | Population Mitotic Cells (%) [1]: 50% | Population Normal (%) [1]: 99% | Population Pyknosed Nuclei (%) [1]: 9% | Population Tubulin-Different-Phenotype (%) [1]: 27% | Total Cell Count [1]: 146 | Population Apoptotic (%) [2]: 26% | Population Fragmented Nuclei (%) [2]: 24% | Population Healthy Nuclei (%) [2]: 46% | Population Hoechst High Intensity Objects (%) [2]: 6% | Population Membrane Permeable-Phenotype (%) [2]: 6% | Population Mitochondria Different-Phenotype (%) [2]: 4% | Population Mitotic Cells (%) [2]: 73% | Population Normal (%) [2]: 93% | Population Pyknosed Nuclei (%) [2]: 30% | Population Tubulin-Different-Phenotype (%) [2]: 47% | Total Cell Count [2]: 107 | Population Apoptotic (%) [3]: 40% | Population Fragmented Nuclei (%) [3]: 29% | Population Healthy Nuclei (%) [3]: 59% | Population Hoechst High Intensity Objects (%) [3]: 2% | Population Membrane Permeable-Phenotype (%) [3]: 0% | Population Mitochondria Different-Phenotype (%) [3]: 25% | Population Mitotic Cells (%) [3]: 59% | Population Normal (%) [3]: 97% | Population Pyknosed Nuclei (%) [3]: 10% | Population Tubulin-Different-Phenotype (%) [3]: 69% | Total Cell Count [3]: 207 | Population Apoptotic (%) [4]: 60% | Population Fragmented Nuclei (%) [4]: 35% | Population Healthy Nuclei (%) [4]: 41% | Population Hoechst High Intensity Objects (%) [4]: 4% | Population Membrane Permeable-Phenotype (%) [4]: 4% | Population Mitochondria Different-Phenotype (%) [4]: 38% | Population Mitotic Cells (%) [4]: 40% | Population Normal (%) [4]: 95% | Population Pyknosed Nuclei (%) [4]: 22% | Population Tubulin-Different-Phenotype (%) [4]: 85% | Total Cell Count [4]: 117 | Population Apoptotic (%) [5]: 66% | Population Fragmented Nuclei (%) [5]: 16% | Population Healthy Nuclei (%) [5]: 72% | Population Hoechst High Intensity Objects (%) [5]: 1% | Population Membrane Permeable-Phenotype (%) [5]: 0% | Population Mitochondria Different-Phenotype (%) [5]: 2% | Population Mitotic Cells (%) [5]: 33% | Population Normal (%) [5]: 98% | Population Pyknosed Nuclei (%) [5]: 10% | Population Tubulin-Different-Phenotype (%) [5]: 23% | Total Cell Count [5]: 142 | Population Apoptotic (%) [6]: 40% | Population Fragmented Nuclei (%) [6]: 35% | Population Healthy Nuclei (%) [6]: 42% | Population Hoechst High Intensity Objects (%) [6]: 6% | Population Membrane Permeable-Phenotype (%) [6]: 7% | Population Mitochondria Different-Phenotype (%) [6]: 7% | Population Mitotic Cells (%) [6]: 59% | Population Normal (%) [6]: 93% | Population Pyknosed Nuclei (%) [6]: 22% | Population Tubulin-Different-Phenotype (%) [6]: 43% | Total Cell Count [6]: 104 | Population Apoptotic (%) [7]: 77% | Population Fragmented Nuclei (%) [7]: 24% | Population Healthy Nuclei (%) [7]: 64% | Population Hoechst High Intensity Objects (%) [7]: 6% | Population Membrane Permeable-Phenotype (%) [7]: 0% | Population Mitochondria Different-Phenotype (%) [7]: 32% | Population Mitotic Cells (%) [7]: 22% | Population Normal (%) [7]: 93% | Population Pyknosed Nuclei (%) [7]: 10% | Population Tubulin-Different-Phenotype (%) [7]: 75% | Total Cell Count [7]: 214 | Population Apoptotic (%) [8]: 63% | Population Fragmented Nuclei (%) [8]: 37% | Population Healthy Nuclei (%) [8]: 43% | Population Hoechst High Intensity Objects (%) [8]: 1% | Population Membrane Permeable-Phenotype (%) [8]: 6% | Population Mitotic Cells (%) [8]: 36% | Population Normal (%) [8]: 98% | Population Pyknosed Nuclei (%) [8]: 19% | Population Tubulin-Different-Phenotype (%) [8]: 86% | Total Cell Count [8]: 117 | Population Apoptotic (%) [9]: 44% | Population Fragmented Nuclei (%) [9]: 25% | Population Healthy Nuclei (%) [9]: 63% | Population Hoechst High Intensity Objects (%) [9]: 2% | Population Membrane Permeable-Phenotype (%) [9]: 1% | Population Mitochondria Different-Phenotype (%) [9]: 2% | Population Mitotic Cells (%) [9]: 55% | Population Normal (%) [9]: 97% | Population Pyknosed Nuclei (%) [9]: 11% | Population Tubulin-Different-Phenotype (%) [9]: 22% | Total Cell Count [9]: 162 | Population Apoptotic (%) [10]: 42% | Population Fragmented Nuclei (%) [10]: 37% | Population Healthy Nuclei (%) [10]: 40% | Population Hoechst High Intensity Objects (%) [10]: 3% | Population Membrane Permeable-Phenotype (%) [10]: 0% | Population Mitotic Cells (%) [10]: 57% | Population Normal (%) [10]: 96% | Population Pyknosed Nuclei (%) [10]: 21% | Population Tubulin-Different-Phenotype (%) [10]: 57% | Total Cell Count [10]: 102 | Population Apoptotic (%) [11]: 77% | Population Fragmented Nuclei (%) [11]: 22% | Population Healthy Nuclei (%) [11]: 68% | Population Hoechst High Intensity Objects (%) [11]: 7% | Population Membrane Permeable-Phenotype (%) [11]: 0% | Population Mitochondria Different-Phenotype (%) [11]: 28% | Population Mitotic Cells (%) [11]: 22% | Population Normal (%) [11]: 92% | Population Pyknosed Nuclei (%) [11]: 9% | Population Tubulin-Different-Phenotype (%) [11]: 77% | Total Cell Count [11]: 211 | Population Apoptotic (%) [12]: 63% | Population Fragmented Nuclei (%) [12]: 33% | Population Healthy Nuclei (%) [12]: 57% | Population Hoechst High Intensity Objects (%) [12]: 5% | Population Membrane Permeable-Phenotype (%) [12]: 1% | Population Mitochondria Different-Phenotype (%) [12]: 23% | Population Mitotic Cells (%) [12]: 36% | Population Normal (%) [12]: 94% | Population Tubulin-Different-Phenotype (%) [12]: 85% | Total Cell Count [12]: 118
